In assay [1] the test system is Mus musculus. The experiment in a line: In vivo inhibition of MEK1/2 in LmnaH222P/H222P mouse model of cardiomyopathy assessed as reduction in ERK1/2 activation-mediated muscular dystrophy by measuring inhibition of serum creatine phosphokinase activity at 6 mg/kg/day, po administered 6 days per week via gavage starting from 14 weeks of age up to 20 weeks of age. Type of assay: functional, organism-based. Summed up: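 Serum from male Lmna H222P/H222P mice gavaged with vehicle or 3 or 6 mg/kg/day from 14 to 20 weeks of age was assayed for creatine phosphokinase activity. Means ± SE, n = 10 per group.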

Assay [2] in a line: Cardioprotective activity in LmnaH222P/H222P mouse model of cardiomyopathy assessed as heart rate at 6 mg/kg/day, po administered 6 days per week via gavage starting from 14 weeks of age up to 20 weeks of age by echocardiographic method (reference value: 502.73 +/- 0.46 bpm). In kind it is functional, organism-based.
A short description of assay [3]: Cardioprotective activity in LmnaH222P/H222P mouse model of cardiomyopathy assessed as left ventricular end diastolic diameter at 3 mg/kg/day, po administered 6 days per week via gavage starting from 14 weeks of age up to 20 weeks of age by echocardiographic method (reference value: 3.96 +/- 0.08 millimeter). In kind it is functional, organism-based. The conditions noted are these: Heart.

Assay [4] is described as follows: Cardioprotective activity in LmnaH222P/H222P mouse model of cardiomyopathy assessed as reduction in Myl7 mRNA expression in heart at 6 mg/kg/day, po administered 6 days per week via gavage starting from 14 weeks of age up to 20 weeks of age by qRT-PCR method relative to placebo treated control. In kind it is functional, organism-based. Summed up: (§1)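 Hearts from male Lmna H222P/H222P mice gavaged 6 days/week, weeks 14–20, with vehicle or 3 or 6 mg/kg/day. Real-time RT-PCR with SYBR green and 200 nM of each primer; 95°C 2 min, then 50 cycles of 95°C 30 s and 62°C 30 s. ΔΔCT method normalized to Gapdh; fold change versus placebo (n = 5, 5, 6).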
On the technique in general: Real-time PCR tracks product formation cycle by cycle.

The nature of assay [5]: Cardioprotective activity in LmnaH222P/H222P mouse model of cardiomyopathy assessed as heart rate at 3 mg/kg/day, po administered 6 days per week via gavage starting from 14 weeks of age up to 20 weeks of age by echocardiographic method (reference value: 502.73 +/- 0.46 bpm). In kind it is functional, organism-based.
Assay [6] can be described thus: Cardioprotective activity in LmnaH222P/H222P mouse model of cardiomyopathy assessed as reduction in myocardial fibrosis administered 6 days per week via oral gavage starting from 14 weeks of age up to 20 weeks of age by masson trichrome staining based assay. In kind it is functional, tissue-based. The note with it: Heart. In a few lines:
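Left ventricles from male mutant mice dosed 3 or 6 mg/kg/day by gavage (weeks 14–20) were fixed in 4% formaldehyde for 48 h, paraffin-embedded, cut at 5 μm and stained with Masson trichrome. Graded 0–4 for vacuolation and fibrosis: 0–2 no fibrosis with none, mild or moderate vacuolation; 3 mild fibrosis; 4 severe fibrosis. n = 5, 5, 6.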

Assay [7] is described as follows: Cardioprotective activity in LmnaH222P/H222P mouse model of cardiomyopathy assessed as left ventricular end systolic diameter at 6 mg/kg/day, po administered 6 days per week via gavage starting from 14 weeks of age up to 20 weeks of age by echocardiographic method (reference value: 3.32 +/- 0.1 millimeter). Type of assay: functional, organism-based. The conditions noted are these: Heart.

Assay [8] can be described thus: Cardioprotective activity in LmnaH222P/H222P mouse model of cardiomyopathy assessed as reduction in Nppa mRNA expression in heart at 3 to 6 mg/kg/day, po administered 6 days per week via gavage starting from 14 weeks of age up to 20 weeks of age by qRT-PCR method relative to placebo treated control. In kind it is functional, organism-based. Summed up:
as §1

A short description of assay [9]: Cardioprotective activity in LmnaH222P/H222P mouse model of cardiomyopathy assessed as left ventricular fractional shortening at 6 mg/kg/day, po administered 6 days per week via gavage starting from 14 weeks of age up to 20 weeks of age by echocardiographic method (reference value: 16.36 +/- 1.08%). Type of assay: functional, organism-based. The conditions noted are these: Heart.

Assay [10] can be described thus: Cardioprotective activity in LmnaH222P/H222P mouse model of cardiomyopathy assessed as left ventricular end diastolic diameter at 6 mg/kg/day, po administered 6 days per week via gavage starting from 14 weeks of age up to 20 weeks of age by echocardiographic method (reference value: 3.96 +/- 0.08 millimeter). Type of assay: functional, organism-based. The conditions noted are these: Heart.

The test system of assay [11] is Mus musculus. The experiment in a line: In vivo inhibition of MEK1/2 in LmnaH222P/H222P mouse model of cardiomyopathy assessed as reduction in ERK1/2 phosphorylation in liver at 3 to 6 mg/kg/day, po administered 6 days per week via gavage starting from 14 weeks of age up to 20 weeks of age by immunoblot method. In kind it is functional, organism-based. Summed up: (§2)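 Heart, liver and quadriceps from male mutant mice gavaged 3 or 6 mg/kg/day (weeks 14–20) were homogenized for protein. Proteins were run on SDS-PAGE, transferred to nitrocellulose and probed for phospho- and total ERK1/2 with HRP secondaries and chemiluminescence. Scanned blots were quantified as the pERK1/2 to total ERK1/2 ratio; n = 3, means ± SE.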

A short description of assay [12]: Cardioprotective activity in LmnaH222P/H222P mouse model of cardiomyopathy assessed as left ventricular fractional shortening at 3 mg/kg/day, po administered 6 days per week via gavage starting from 14 weeks of age up to 20 weeks of age by echocardiographic method (reference value: 16.36 +/- 1.08%). Type of assay: functional, organism-based. The note with it: Heart.

Assay [13] relates to Mus musculus. The experiment in a line: In vivo inhibition of MEK1/2 in LmnaH222P/H222P mouse model of cardiomyopathy assessed as reduction in ERK1/2 activation-mediated muscular dystrophy by measuring increase in forelimb grip fatigue index at 6 mg/kg/day, po administered 6 days per week via gavage starting from 14 weeks of age up to 20 weeks of age. Type of assay: functional, organism-based. Summed up: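 Forelimb grip strength was tested by an investigator blind to treatment on two consecutive days and normalized to body mass. Fatigue index = (C+D)/(A+B), where A–D are sums of pulls 1–3, 4–6, 10–12 and 13–15; a value of 1 means no fatigue. Mice were gavaged from weeks 14–20; n = 7 placebo, 6 treated.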

Assay [14] has as its system Mus musculus. Nature of the assay: In vivo inhibition of MEK1/2 in LmnaH222P/H222P mouse model of cardiomyopathy assessed as reduction in ERK1/2 phosphorylation in heart at 3 to 6 mg/kg/day, po administered 6 days per week via gavage starting from 14 weeks of age up to 20 weeks of age by immunoblot method. Type of assay: functional, organism-based. Summed up: as §2

The test system of assay [15] is Mus musculus. The experiment in a line: In vivo inhibition of MEK1/2 in LmnaH222P/H222P mouse model of cardiomyopathy assessed as reduction in ERK1/2 phosphorylation in quadriceps muscle at 6 mg/kg/day, po administered 6 days per week via gavage starting from 14 weeks of age up to 20 weeks of age by immunoblot method. In kind it is functional, organism-based. Summed up:
as §2
In general terms: In western blotting, separated proteins are transferred to a membrane and probed.

The target in assay [16] is Dual specificity mitogen-activated protein kinase kinase; MEK1/2 (Homo sapiens, UniProt P36507+Q02750). Nature of the assay: Inhibition of MEK1/2 in HEK293 cells assessed as reduction in ERK1/2 phosphorylation at 0.001 to 1 uM after 24 hrs by immunoblot method. Type of assay: cell-based. In a few lines: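 HEK-293 cells were grown in DMEM with 10% FBS, seeded at 5.0×10^5 per well and grown 24 h. After rinsing, they were exposed 24 h to serial dilutions from 1 to 0.001 µM final, or to Cremophor EL/saline vehicle. Cells were then washed with PBS, extracted and immunoblotted for phospho- and total ERK1/2.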

Assay [17] is described as follows: Cardioprotective activity in LmnaH222P/H222P mouse model of cardiomyopathy assessed as left ventricular end systolic diameter at 3 mg/kg/day, po administered 6 days per week via gavage starting from 14 weeks of age up to 20 weeks of age by echocardiographic method (reference value: 3.32 +/- 0.1 millimeter). In kind it is functional, organism-based. The note with it: Heart.

Among the data in ChEMBL document CHEMBL3875205, “Macrocyclic MEK1/2 inhibitor with efficacy in a mouse model of cardiomyopathy caused by lamin A/C gene mutation” (Bioorg Med Chem, 2017) are inhibition and Activity values, retold here.

The source made the active and inactive calls. The calls are words filed in the database; no cut-off is given here.

Dual specificity mitogen-activated protein kinase kinase; MEK1/2, sequence (P36507 whole entry, looked up): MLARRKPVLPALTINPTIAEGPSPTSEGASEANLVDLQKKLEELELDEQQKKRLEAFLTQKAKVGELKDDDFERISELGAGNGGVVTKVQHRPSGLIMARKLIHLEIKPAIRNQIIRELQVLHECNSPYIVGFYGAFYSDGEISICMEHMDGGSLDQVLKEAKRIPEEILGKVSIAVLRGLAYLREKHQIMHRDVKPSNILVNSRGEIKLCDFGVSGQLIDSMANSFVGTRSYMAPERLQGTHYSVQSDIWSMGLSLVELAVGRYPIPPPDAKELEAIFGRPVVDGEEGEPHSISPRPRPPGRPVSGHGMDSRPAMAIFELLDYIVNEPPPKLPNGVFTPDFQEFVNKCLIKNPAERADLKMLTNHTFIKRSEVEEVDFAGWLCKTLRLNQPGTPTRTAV
Dual specificity mitogen-activated protein kinase kinase; MEK1/2, sequence (Q02750 whole entry, looked up): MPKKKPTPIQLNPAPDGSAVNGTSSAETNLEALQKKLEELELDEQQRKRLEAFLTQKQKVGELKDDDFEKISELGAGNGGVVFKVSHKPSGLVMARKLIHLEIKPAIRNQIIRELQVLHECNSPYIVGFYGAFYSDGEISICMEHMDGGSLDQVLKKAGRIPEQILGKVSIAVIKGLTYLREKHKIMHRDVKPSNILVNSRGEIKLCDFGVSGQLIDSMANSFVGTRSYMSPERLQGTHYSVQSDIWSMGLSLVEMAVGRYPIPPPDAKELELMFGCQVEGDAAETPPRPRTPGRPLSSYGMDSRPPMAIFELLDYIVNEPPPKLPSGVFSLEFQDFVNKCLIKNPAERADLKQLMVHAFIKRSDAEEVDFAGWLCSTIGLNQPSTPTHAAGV

With `O=S1(=O)Nc2c(cc(F)c(F)c2Nc2ccc(I)cc2F)OCC(O)C(O)CC12CC2` (single isomer, unassigned; form 1), the inhibition entry (in the assay on Mus musculus [1]; with Mus musculus [11]; in the assay with Mus musculus [13]; in the assay on Mus musculus [14]; in the assay with Mus musculus [15]; in [16]) was “Active” in each case. Moreover, the Activity is 502 bpm in assay [2]; 4 mm in assay [3]; 504 bpm in assay [5]; “Dose-dependent effect” in assay [6]; 3.02 mm in assay [7]; 20.6% in assay [9]. Further, the Activity was determined as 3.77 mm in assay [10], 19.4% in [12] and 3.24 mm in assay [17]. Besides, the outcome in [4] and in assay [8] was Active.
